Legend:
[1] = test system: Hsp90 from SKBr3 cellular extracts; experiment: Fluorescence polarization; assay type: binding; details: for IC50: read-out: IC50, binding affinity for Hsp90, Hsp90 from SKBr3 cellular extracts, displacement of GM-cy3B (6 nM), 4°C, 24 h
[2] = test system: c-Kit and IGF-IR in MDA-MB-468 cells; assay type: cell-based; details: 5 μM, 24 h
Outline: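 MDA-MB-468 breast cancer cells kept in DME/F12 with 10% FBS, 1% L-glutamine and 1% penicillin/streptomycin at 37°C under 5% CO₂. Grown to 60–70% confluence, then exposed to test compound for 24 h. Lysed in 50 mM Tris pH 7.4, 150 mM NaCl, 1% NP-40. 10–50 μg protein run on SDS-PAGE and blotted to nitrocellulose. Probed with anti-IGF-IR (1:1000) and anti-c-Kit (1:200), then HRP secondary (1:3000), with ECL detection.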

[3] = target: Cell surface Hsp90 in MV4-11 leukemia cells (Homo sapiens, UniProt P07900); experiment: Flow cytometry detection of cell surface Hsp90; assay type: cell-based; details: MV4-11 cells, 2 h at 37°C, SA-PE staining; D-biotin as control

Row | SMILES | IC50 [1] [µM] | fold loss in potency as compared to SNX-2112 ([1]; FP assay, SKBr3 extract) [fold] | steady-state levels of c-Kit and IGF-IR [2] | detection of cell surface Hsp90 [3]
1 | CCNC(=O)c1noc(-c2cc(C(C)C)c(O)cc2O)c1-c1ccc(CN2CCOCC2)cc1 [NVP-AUY922, reference compound] | 0.0041 |  |  | 
2 | CCNC(=O)c1noc(-c2cc(C(C)C)c(O)cc2O)c1-c1ccc(CNCCCCCCN)cc1 [Compound 10, 4-(4-((6-Aminohexylamino)methyl)phenyl)-5-(2,4-dihydroxy-5-isopropylphenyl)-N-ethylisoxazole-3-carboxamide] | 0.007 |  |  | 
3 | Nc1ncnc2c1nc(Sc1cc3c(cc1I)OCO3)n2CCCNCCOCCOCCOCCNC(=O)CCCC[C@@H]1SC[C@@H]2NC(=O)N[C@@H]21 [Compound 7] | 0.0671 |  |  | can detect Hsp90 expression on the surface of leukemia cells

Continued by falling IC50 [1], values first:

Row | IC50 [1] [µM] | SMILES | fold loss in potency as compared to SNX-2112 ([1]; FP assay, SKBr3 extract) [fold] | steady-state levels of c-Kit and IGF-IR [2] | detection of cell surface Hsp90 [3]
4 | 0.21 | CC1(C)CC(=O)c2c(C(F)(F)F)nn(-c3ccc(C(N)=O)c(N[C@H]4CC[C@H](N)CC4)c3)c2C1 [Compound 18, 2-(trans-4-Aminocyclohexylamino)-4-(6,6-dimethyl-4-oxo-3-(trifluoromethyl)-4,5,6,7-tetrahydro-1H-indazol-1-yl)benzamide] | ~14 |  | 
5 | 0.0247 | CC1(C)CC(=O)c2c(C(F)(F)F)nn(-c3ccc(C(N)=O)c(N[C@H]4CC[C@H](NC(=O)CCCCCN)CC4)c3)c2C1 [Compound 20, 2-(trans-4-(6-Aminohexanamido)cyclohexylamino)-4-(6,6-dimethyl-4-oxo-3-(trifluoromethyl)-4,5,6,7-tetrahydro-1H-indazol-1-yl)benzamide] |  |  | 
6 | 0.0224 | CC(C)NCCCn1c(Sc2cc3c(cc2I)OCO3)nc2c(N)ncnc21 [PU-H71, reference compound] |  | reduction in the steady-state levels | 

From article PMC3143825 (Bioorganic & medicinal chemistry, 2011)
